Active and inactive are the calls of the source. The calls are words filed in the database; no cut-off is given here.

The test system of data set [1] is L929. The data set is described as follows: Cytoprotective activity in Pseudomonas aeruginosa exotoxin induced toxicity in mouse L929 cells assessed as protection factor after 18 hrs by liquid scintillation analysis relative to untreated control. The data set is classed as functional. In outline: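 L929 cells were intoxicated with increasing doses of Pseudomonas exotoxin A for 18 h with compound (30 μM) or DMSO present. Protein synthesis was measured; duplicate wells, mean ± SD, one representative experiment (n = 3).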

Data set [2] relates to Vero. The data set is described as follows: Inhibition of TcsL-induced cytotoxicity against African green monkey Vero cells assessed as reversal of toxin-induced cell rounding at 30 uM in presence of TcsL after 16 hrs by inverted microscopic analysis relative to ABMA. In kind it is functional, Chlorocebus sabaeus. In outline: (§1)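 Vero cells were given compound (30 μM) or DMSO, then increasing doses of TcdB for 4 h or TcsL for 16 h. Cell rounding was imaged by inverted microscope. Rounded cells were counted and normalised to total Hoechst-counterstained cells (>100 cells per treatment).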

Data set [3] has as its system A549. The experiment in a line: Cytoprotection activity against diphtheria toxin-induced cytotoxicity against human A549 cells assessed as effect on protein synthesis incubated for 20 hrs followed by replacement of [14c]-Leucine containing medium and measured after 4 hrs by liquid scintillation analysis. In kind it is functional, cell-based. A digest of the protocol:
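A549 cells were incubated with compound and then challenged with increasing DT concentrations. DT cytotoxicity was read as protein synthesis inhibition. Data are mean of duplicate wells ± SD from one representative experiment (n = 3).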

For data set [4], the system named is A549. The experiment in a line: Selectivity index, ratio of CC50 for cytotoxicity against human A549 cells to EC50 for cytoprotective activity in diphtheria-induced cytotoxicity in human A549 cells.
Data set [5] deals with DLD-1. The experiment in a line: Cytoprotection activity in human DLD1 cells assessed as inhibition of diphtheria induced toxicity incubated for 20 hrs followed by replacement of [14c]-Leucine containing medium and measured after 4 hrs by liquid scintillation analysis. In kind it is functional, cell-based.
Data set [6] deals with Vero. The data set is described as follows: Inhibition of TcdB-induced cytotoxicity against African green monkey Vero cells assessed as reversal of toxin-induced cell rounding after 4 hrs by inverted microscopic analysis. In kind it is functional, cell-based. To be noted: Chlorocebus sabaeus. A digest of the protocol: as §1
In data set [7] the test system is Zaire ebolavirus. The data set is described as follows: Antiviral activity against Zaire EBOV-Mayinga expressing GFP infected in human HeLa cells preincubated for 1 hr followed by viral infection after 24 hrs by DAPI-staining based fluorescence assay. To be noted: Zaire, 1976, HeLa. The data set is classed as functional, organism-based.
The subject of data set [8] is A549. The experiment in a line: Inhibition of diphtheria induced toxicity in human A549 cells assessed as protection fold at 30 uM incubated for 20 hrs followed by replacement of [14c]-Leucine containing medium and measured after 4 hrs by liquid scintillation analysis relative to ABMA. The data set is classed as functional. A digest of the protocol:
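Single-concentration screen: 30 μM compound on A549 cells with increasing DT concentrations, read as protein synthesis inhibition. Protection fold was calculated with ABMA as the positive control.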

The test system of data set [9] is A549. The experiment in a line: Induction of lysosomal activation in human A549 cells assessed as increase in endosomal volume by measuring Lamp 1 expression at 30 uM incubated for 6 hrs by immunostaining based confocal microscopic analysis. In kind it is functional, cell-based.
The subject of data set [10] is HeLa. The data set is described as follows: Cytotoxicity against human HeLa cells assessed as reduction in cell viability at >100 uM incubated for 20 hrs by Alamar blue assay. The data set is classed as cell-based. In general terms: The colour change of resazurin is a common sign of viable cells or microbes.
Data set [11] concerns HUVEC. The experiment in a line: Cytotoxicity against HUVEC assessed as reduction in cell viability at >100 uM incubated for 20 hrs and measured after 2 hrs by Alamar blue assay. In kind it is cell-based. The conditions noted are these: human.

What is called EC50 is the concentration needed to bring the measured effect to its halfway point. In the case of `COc1ccc(Br)cc1CNC12CC3CC(C)(CC(C)(C3)C1)C2`, the “fold change (FC)” value in data set [1] is 4.8; in data set [2], 5.6; in data set [8], 18.5. The concentration giving a half-maximal response (EC50) in data set [3] turned out to be 25.7 µM; in data set [6], 38.6 µM; in data set [7], 0.908 µM. In addition, in data set [4], the “Ratio CC50/EC50” value is 4.7. For the same compound, the result in data set [5] and in [9] was Active. Also, the Activity result in [10] and in [11] was “Toxic” throughout.
